Source: ChEMBL document CHEMBL1131879, “Inhibition of macrophage migration inhibitory factor (MIF) tautomerase activity by dopachrome analogs” (Bioorg Med Chem Lett, 1999)

What was measured:
[1] = target: T1, Macrophage migration inhibitory factor (Homo sapiens) (UniProt P14174); test: Inhibitory activity against macrophage migration inhibitory factor tautomerase (MIF) at a concentration of 0.5 mM
T1 sequence (whole entry): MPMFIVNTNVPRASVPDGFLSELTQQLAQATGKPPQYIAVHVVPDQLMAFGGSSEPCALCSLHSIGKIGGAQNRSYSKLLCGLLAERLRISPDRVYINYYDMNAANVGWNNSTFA
Method in brief: (§1)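 Recombinant human MIF expressed in E. coli. The substrate is L-dopachrome methyl ester, generated by oxidizing 10 mM precursor stocks in 10 mM sodium phosphate, pH 6.0, with sodium periodate for 10 min, then quenching with methionine. Final substrate is 0.5 mM, with test compound at the stated concentration. The reaction starts on adding MIF from a 20 mg/mL stock. Percent inhibition is taken from the absorbance decrease at 475 nm over 1 min.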

[2] = target: T1, Macrophage migration inhibitory factor (Homo sapiens); test: Inhibitory activity against macrophage migration inhibitory factor tautomerase (MIF) at a concentration of 0.06 mM; method in brief: as §1
[3] = target: T1, Macrophage migration inhibitory factor (Homo sapiens); test: Inhibitory activity against macrophage migration inhibitory factor tautomerase (MIF) at a concentration of 0.125 mM; method in brief: as §1
[4] = target: T1, Macrophage migration inhibitory factor (Homo sapiens); test: Inhibitory activity against macrophage migration inhibitory factor tautomerase (MIF) at a concentration of 0.25 mM; method in brief: as §1
[5] = target: T1, Macrophage migration inhibitory factor (Homo sapiens); test: Inhibitory activity against macrophage migration inhibitory factor tautomerase (MIF) at a concentration of 0.02 mM; method in brief: as §1

Row | Structure (SMILES) | inhibition [1] | inhibition [2] | inhibition [3] | inhibition [4] | inhibition [5]
1 | CC1(C(=O)O)CC2=CC(=O)C(O)=CC2=N1 (racemic) | 35% |  |  |  | 
2 | COC(=O)[C@]1(C)CC2=CC(=O)C(O)=CC2=N1 | 45% |  |  |  | 
3 | CCOC(=O)/C=C/C1=CC(O)C(O)=CC1 (stereo not drawn) | 0% |  |  |  | 
4 | O=C1C=C2C(=NC(C(=O)O)C2O)C=C1O (stereo not drawn) | 100% | 9% | 41% | 98% | 
5 | CCCC(C(N)=O)C1=CC(O)C(O)=CC1 (stereo not drawn) | 0% |  |  |  | 
6 | CC1N=C2C=C(O)C(=O)C=C2C1O (stereo not drawn) | 92% | 22% | 54% | 88% | 
7 | C[N+]1=C2C=C(O)C(=O)C=C2C(O)C1 (stereo not drawn) | 98% |  | 54% | 79% | 21%
8 | C[C@@]1(C(=O)O)CC2=CC(=O)C(O)=CC2=N1 | 29% |  |  |  | 
9 | COC(=O)C1(C)CC2=CC(=O)C(O)=CC2=N1 (racemic) | 34% |  |  |  | 
